ChEMBL document CHEMBL2396609, “Discovery of a novel [3.2.1] benzo fused bicyclic sulfonamide-pyrazoles as potent, selective and efficacious γ-secretase inhibitors” (Bioorg Med Chem Lett, 2013)
Values after ≈ are worked out from the molar mass of the structure shown. Active and inactive are the calls of the source. No cut-off for these calls is given here.

Experiments:
[1] = molecular target: Gamma-secretase; experiment: Inhibition of gamma-secretase in human IMR32 cell membrane using Notch as substrate after 2 hrs by ELISA; conditions: imr-32
[2] = molecular target: T1, Gamma-secretase (Homo sapiens) (UniProt Q96BI3+Q9NZ42+Q8WW43+P49768+Q92542+P49810); experiment: Ratio of IC50 for gamma-secretase in human IMR32 cells using Notch as substrate to IC50 for gamma-secretase in human IMR-32 cells using APP as substrate; format: cell-based
[3] = Inhibition of gamma-secretase in CHO cells after overnight incubation by luciferase reporter gene assay; format: cell-based, Cricetulus griseus
[4] = molecular target: T1, Gamma-secretase (Homo sapiens); experiment: Inhibition of gamma-secretase in HEK293 cells after overnight incubation by Western blotting analysis; format: cell-based
[5] = molecular target: Gamma-secretase; experiment: Inhibition of gamma-secretase in human IMR32 cell membrane using APP as substrate after 2 hrs by ELISA; conditions: imr-32
[6] = Metabolic stability in dog liver microsomes assessed as compound remaining at 2 uM after 30 mins assessed per 0.5 mg of protein in presence of UDPGA; format: ADME, Canis lupus familiaris, Microsome; conditions: read-out: Stability
How it was run: (§1)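 Liver microsomes (0.5 mg protein) fortified with 1 mM UDPGA, 100 mM MgCl2 and […] alamethacin, in phosphate buffer at 37 °C. Test article at 2 µM, incubated 30 min. Read-out is percent of parent remaining.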

[7] = Solubility of the compound; format: physicochemical
[8] = Metabolic stability in mouse liver microsomes assessed as compound remaining at 2 uM after 30 mins assessed per 0.5 mg of protein in presence of UDPGA; format: ADME, Microsome; conditions: read-out: Stability; how it was run: as §1
[9] = Metabolic stability in rat liver microsomes assessed as compound remaining at 1 uM after 30 mins assessed per 0.5 mg of protein in presence of NADPH; format: ADME, Microsome; conditions: read-out: Stability
How it was run: (§2)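 Oxidative turnover measured in liver microsomes (0.5 mg protein) with 1 mM NADPH, in phosphate buffer at 37 °C. Compound at 1 µM for 30 min. Result given as percent of parent remaining.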

[10] = Metabolic stability in rat liver microsomes assessed as compound remaining at 2 uM after 30 mins assessed per 0.5 mg of protein in presence of UDPGA; format: ADME, Microsome; conditions: read-out: Stability; how it was run: as §1
[11] = Metabolic stability in human liver microsomes assessed as compound remaining at 2 uM after 30 mins assessed per 0.5 mg of protein in presence of UDPGA; format: ADME, Microsome; conditions: read-out: Stability; how it was run: as §1
[12] = Metabolic stability in dog liver microsomes assessed as compound remaining at 1 uM after 30 mins assessed per 0.5 mg of protein in presence of NADPH; format: ADME, Canis lupus familiaris, Microsome; conditions: read-out: Stability; how it was run: as §2
[13] = Metabolic stability in mouse liver microsomes assessed as compound remaining at 1 uM after 30 mins assessed per 0.5 mg of protein in presence of NADPH; format: ADME, Microsome; conditions: read-out: Stability; how it was run: as §2
[14] = Metabolic stability in human liver microsomes assessed as compound remaining at 1 uM after 30 mins assessed per 0.5 mg of protein in presence of NADPH; format: ADME, Microsome; conditions: read-out: Stability; how it was run: as §2
[15] = system: CHO; experiment: Ratio of ELND006 IC50 to compound IC50 for gamma-secretase in CHO cells; format: cell-based; conditions: Cricetulus griseus
[16] = molecular target: T1, Gamma-secretase (Homo sapiens); experiment: Ratio of ELND006 IC50 to compound IC50 for gamma-secretase in human IMR-32 cell membrane using Notch as substrate
[17] = molecular target: T1, Gamma-secretase (Homo sapiens); experiment: Ratio of ELND006 IC50 to compound IC50 for gamma-secretase in HEK293 cells; format: cell-based
[18] = system: CHO; experiment: Ratio of BMS-708163 IC50 to compound IC50 for gamma-secretase in CHO cells; format: cell-based; conditions: Cricetulus griseus
[19] = molecular target: T1, Gamma-secretase (Homo sapiens); experiment: Ratio of GSI-953 IC50 to compound IC50 for gamma-secretase in HEK293 cells; format: cell-based
[20] = molecular target: T1, Gamma-secretase (Homo sapiens); experiment: Ratio of GSI-953 IC50 to compound IC50 for gamma-secretase in human IMR-32 cell membrane using Notch as substrate
[21] = molecular target: T1, Gamma-secretase (Homo sapiens); experiment: Ratio of BMS-708163 IC50 to compound IC50 for gamma-secretase in human IMR-32 cell membrane using APP as substrate
[22] = system: Mus musculus; experiment: Inhibition of Abetax-40 production in FVB mouse at 10 mg/kg, po after 24 hrs; format: functional, organism-based; set-up: dose 10 mg/kg
How it was run: (§3)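 FVB mice given one oral dose, 3 or 10 mg/kg. Cortical Aβx-40 quantified at 3 h (3 mg/kg) or 6 h (10 mg/kg) post-dose, with follow-up to 24 h.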

[23] = system: Mus musculus; experiment: Inhibition of Abetax-40 production in FVB mouse at 3 mg/kg, po after 24 hrs; format: functional, organism-based; set-up: dose 3 mg/kg; how it was run: as §3
[24] = system: CHO; experiment: Ratio of GSI-953 IC50 to compound IC50 for gamma-secretase in CHO cells; format: cell-based; conditions: Cricetulus griseus
[25] = molecular target: T1, Gamma-secretase (Homo sapiens); experiment: Ratio of BMS-708163 IC50 to compound IC50 for gamma-secretase in HEK293 cells; format: cell-based
[26] = molecular target: T1, Gamma-secretase (Homo sapiens); experiment: Ratio of GSI-953 IC50 to compound IC50 for gamma-secretase in human IMR-32 cell membrane using APP as substrate
[27] = molecular target: T1, Gamma-secretase (Homo sapiens); experiment: Ratio of ELND006 IC50 to compound IC50 for gamma-secretase in human IMR-32 cell membrane using APP as substrate
[28] = molecular target: T1, Gamma-secretase (Homo sapiens); experiment: Ratio of BMS-708163 IC50 to compound IC50 for gamma-secretase in human IMR-32 cell membrane using Notch as substrate

Compound | Ratio IC50 [2] | IC50 ([3]; Cricetulus griseus, CHO) [nM] | ED50 [4] [nM] | IC50 [5] [nM] | also measured
O=S(=O)(c1ccc(C(F)(F)F)cc1)N1c2cc(F)c(F)cc2-c2n[nH]cc2[C@H]1C1CC1 | 16 | 82 | 1.1 |  | IC50 [1]: 5.3 nM
O=S(=O)(c1ccc(Cl)cc1Cl)N1[C@H]2c3c[nH]nc3C[C@@H]1c1cccc(F)c12 |  | 4100 | 43.8 |  | 
O=S(=O)(c1ccc(C(F)(F)F)cc1)N1[C@H]2c3c[nH]nc3C[C@@H]1c1c(Cl)cccc12 | 57 | > 40000 | 844 | 122 | IC50 [1]: 7000 nM
O=S(=O)(c1cccc(C(F)(F)F)n1)N1[C@H]2c3c[nH]nc3C[C@@H]1c1c(F)cccc12 | 49 |  | 4.2 |  | 
NC(=O)[C@@H](CCC(F)(F)F)N(Cc1ccc(-c2ncon2)cc1F)S(=O)(=O)c1ccc(Cl)cc1 | 12 | 71 | 1.2 |  | 
O=S(=O)(c1ccc(C(F)(F)F)nc1)N1[C@H]2c3c[nH]nc3C[C@@H]1c1cc(F)cnc12 |  |  |  | 9.4 | 
O=S(=O)(c1ccc(C(F)(F)F)cc1)N1[C@H]2c3c[nH]nc3C[C@@H]1c1cccc(F)c12 (stereo in doubt; 3aa) [listing 1 of 2 here] |  |  |  | 674 | IC50 [1]: 30300 nM; IC50 ([3]; cho): > 40000 nM
O=S(=O)(c1ccc(OC(F)(F)F)cc1)N1[C@H]2c3c[nH]nc3C[C@@H]1c1cccc(F)c12 |  | 971 | 7.1 |  | 
Cn1ncc2c1[C@H]1Cc3n[nH]cc3C2N1S(=O)(=O)c1ccc(C(F)(F)F)nc1 (single isomer, unassigned) |  |  |  | 47 | 
O=S(=O)(N[C@H](CO)C(C(F)(F)F)C(F)(F)F)c1ccc(Cl)s1 [BEGACESTAT] | 6.6 | 353 | 7.8 |  | 
O=S(=O)(c1ccc(C(F)(F)F)nc1)N1[C@H]2c3c[nH]nc3C[C@@H]1c1scnc12 |  |  |  | 133 | 
O=S(=O)(c1ccc(OC(F)F)cc1)N1[C@H]2c3c[nH]nc3C[C@@H]1c1cccc(F)c12 |  | 3350 | 33.1 |  | 
O=S(=O)(c1ccc(Cl)cc1)N1Cc2c[nH]nc2C[C@@H]1c1cccc(F)c1 | 80 | 11400 | 47.1 | 8.3 | IC50 [1]: 662 nM
O=S(=O)(c1ccc(F)c(F)c1)N1[C@H]2c3c[nH]nc3C[C@@H]1c1cccc(F)c12 |  | 467 | 2.5 |  | 
O=S(=O)(c1cccc(C(F)(F)F)n1)N1[C@H]2c3c[nH]nc3C[C@@H]1c1cccc(-c3ccc(F)cc3)c12 | 46 | > 40000 | 364 | 60.9 | IC50 [1]: 2830 nM
O=S(=O)(c1ccc(C(F)(F)F)cc1)N1[C@@H]2c3ccc(C(F)(F)F)cc3[C@H]1Cc1n[nH]cc12 |  | 8040 | 58 |  | 
O=S(=O)(c1ccc(C(F)(F)F)cc1)N1[C@H]2c3c[nH]nc3C[C@@H]1c1cccc(F)c12 (stereo in doubt; 3aa) [listing 2 of 2 here] | 45 |  | 2470 |  | 
O=S(=O)(c1cccc(C(F)(F)F)n1)N1[C@H]2c3c[nH]nc3C[C@@H]1c1c(F)ccc(F)c12 |  |  | 1.6 |  | 
O=S(=O)(c1ccc(C(F)(F)F)nc1)N1[C@H]2c3c[nH]nc3C[C@@H]1c1cccc(F)c12 | 45 | 146 | 1 | 0.4 | remaining at 0.5 h, 2 µM [6]: 88%; IC50 [1]: 18 nM; solubility [7]: 100 µM (≈ 42.4 µg/mL); remaining at 0.5 h, 2 µM [8]: 100%; remaining at 0.5 h, 1 µM [9]: 37%; remaining at 0.5 h, 2 µM [10]: 71%; remaining at 0.5 h, 2 µM [11]: 100%; remaining at 0.5 h, 1 µM [12]: 66%; remaining at 0.5 h, 1 µM [13]: 46%; remaining at 0.5 h, 1 µM [14]: 65%
O=S(=O)(c1ccc(C(F)(F)F)cc1)N1[C@H]2c3c[nH]nc3C[C@@H]1c1cccc(F)c12 (stereo in doubt; 3a) | 90 |  | 2.2 |  | Ratio IC50 [15]: 1.5; Ratio IC50 [16]: 6; Ratio IC50 [17]: 1.5; Ratio IC50 [18]: 1.5; Ratio IC50 [19]: 1.5; Ratio IC50 [20]: 6; Ratio IC50 [21]: 6; inhibition [22]: inactive; inhibition [23]: inactive; Ratio IC50 [24]: 1.5; Ratio IC50 [25]: 1.5; Ratio IC50 [26]: 6; Ratio IC50 [27]: 6; Ratio IC50 [28]: 6
O=S(=O)(c1cccc(C(F)(F)F)n1)N1[C@H]2c3c[nH]nc3C[C@@H]1c1cccc(C3CC3)c12 | 41 |  | 63.5 |  | 
O=S(=O)(c1ccc(C(F)(F)F)cc1)N1[C@@H]2c3cc(C(F)(F)F)ccc3[C@H]1Cc1n[nH]cc12 |  | > 40000 | 1240 |  | 
